Measured values from ChEMBL document CHEMBL1127550 (J Med Chem, 1994).

Key:
Mus musculus [1] = species on record: Mus musculus; experiment: Tested for potency towards inhibition of the twitch response in mouse vas deferens; format: functional
Method in brief: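 Vasa deferentia from albino MF1 mice were mounted at 0.5 g initial tension in Mg2+-free Krebs at 37 °C, gassed 95% O2/5% CO2, and stimulated electrically (0.5 ms pulses). Increasing doses were added after washout; twitch amplitude at 14-15 min post-addition was compared with the pre-drug final minute. IC50 came from nonlinear-regression sigmoid log concentration-response curves, n = 6-8 tissues.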

Mus musculus [2] = experiment: Mean number of squares entered(counts) over a 5 min period after placement in the center of a walled arena marked out in 16 squares of equal size at 1.5625 (mg/kg) intravenous dose in 6 mice; format: ADME, organism-based; conditions: in vivo
Method in brief: (§1)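 Male MF1 mice (23-29 g) given drug iv at time zero (Tween 80/saline dispersion; vehicle control). Each mouse was placed immediately in the centre of a 30 × 30 cm walled arena divided into 16 equal squares. Squares entered from 0 to 5 min were counted. Ambient 20-22 °C, means ± SE, Dunnett's test against vehicle.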

Mus musculus [3] = experiment: Mean percentage time spend immobile on ring between 5 and 10 min at 3.125 (mg/kg) intravenous dose in 6 mice; format: ADME, organism-based; conditions: in vivo
Method in brief: (§2)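 In male MF1 mice (23-29 g) dosed iv at time zero with a Tween 80/saline dispersion, each animal was placed at 5 min on a 5.5-cm horizontal ring on a 16-cm stalk. The percentage of the 5-min session spent immobile was scored. Ambient 20-22 °C, means ± SE, Dunnett's test versus vehicle.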

Mus musculus [4] = experiment: Mean difference between rectal temperature measured at time zero and rectal temperature measured at 10 min at 1.5625 (mg/kg) intravenous dose in 6 mice; format: ADME, organism-based; conditions: in vivo
Method in brief: (§3)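 Male MF1 mice (23-29 g), drug dispersed with two parts Tween 80 by weight in 0.9% saline, injected iv at time zero; Tween 80 vehicle control. Rectal thermistor probe inserted 3 cm, read shortly before time zero and at 10 min; change = difference. Mice unrestrained in separate cages, ambient 20-22 °C. Means ± SE, Dunnett's test versus vehicle.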

Mus musculus [5] = experiment: Mean number of squares entered(counts) over a 5 min period after placement in the center of a walled arena marked out in 16 squares of equal size at 3.125 (mg/kg) intravenous dose in 6 mice; format: ADME, organism-based; conditions: in vivo; method in brief: as §1
Mus musculus [6] = experiment: Mean difference between rectal temperature measured at time zero and rectal temperature measured at 10 min at 3.125 (mg/kg) intravenous dose in 6 mice; format: ADME, organism-based; conditions: in vivo; method in brief: as §3
Mus musculus [7] = experiment: Mean percentage time spend immobile on ring between 5 and 10 min at 1.5625 (mg/kg) intravenous dose in 6 mice; format: ADME, organism-based; conditions: in vivo; method in brief: as §2
Cannabinoid receptor [8] = target: T1, Cannabinoid receptor (Rattus norvegicus, UniProt Q9QZN9+P20272); experiment: Binding affinity for the cannabinoid receptor in the presence of phenylmethanesulfonyl fluoride (PMSF) was determined in rat fore brain membranes; format: cell membranes, Membrane
Cannabinoid receptor [9] = target: T1, Cannabinoid receptor; experiment: Binding affinity for the cannabinoid receptor in the absence of phenylmethanesulfonyl fluoride (PMSF) was determined in rat fore brain membranes; format: cell membranes, Membrane
Mus musculus [10] = experiment: Mean percentage time spend immobile on ring between 5 and 10 min at 10 (mg/kg) intravenous dose in 6 mice; format: ADME, organism-based; conditions: in vivo; method in brief: as §2
Mus musculus [11] = experiment: Mean number of squares entered(counts) over a 5 min period after placement in the center of a walled arena marked out in 16 squares of equal size at 10 (mg/kg) intravenous dose in 6 mice; format: ADME, organism-based; conditions: in vivo; method in brief: as §1
Mus musculus [12] = experiment: Mean percentage time spend immobile on ring between 5 and 10 min at 6.25 (mg/kg) intravenous dose in 6 mice; format: ADME, organism-based; conditions: in vivo; method in brief: as §2
Mus musculus [13] = experiment: Mean difference between rectal temperature measured at time zero and rectal temperature measured at 10 min at 10 (mg/kg) intravenous dose in 6 mice; format: ADME, organism-based; conditions: in vivo; method in brief: as §3
Mus musculus [14] = experiment: Mean number of squares entered(counts) over a 5 min period after placement in the center of a walled arena marked out in 16 squares of equal size at 6.25 (mg/kg) intravenous dose in 6 mice; format: ADME, organism-based; conditions: in vivo; method in brief: as §1
Mus musculus [15] = experiment: Mean difference between rectal temperature measured at time zero and rectal temperature measured at 10 min at 6.25 (mg/kg) intravenous dose in 6 mice; format: ADME, organism-based; conditions: in vivo; method in brief: as §3

**Q.** `CCCCC/C=C\C/C=C\C/C=C\C/C=C\CCCC(=O)N[C@@H](C)CO` was tested. Which IC50 (Mus musculus [1]) did it give?
**A.** 230 nM

**Q.** With `CCCCC/C=C\C/C=C\C/C=C\C/C=C\CCCC(=O)N[C@H](C)CO` [METHANANDAMIDE] as the molecule, how does the IC50 (Mus musculus [1]) read?
**A.** 12 nM

**Q.** And the Hypokinesia (Mus musculus [2])?
**A.** 76.8 Counts

**Q.** What about the Ring immobility (Mus musculus [3]) of the same molecule?
**A.** 87.4%

**Q.** And the Body temperature (Mus musculus [4])?
**A.** 0.27 °C

**Q.** And the Hypokinesia (Mus musculus [5])?
**A.** 26.5 Counts

**Q.** And the Body temperature (Mus musculus [6])?
**A.** 1.5 °C

**Q.** What about the Ring immobility (Mus musculus [7]) of the same molecule?
**A.** 40.2%

**Q.** For `CCCCC/C=C\C/C=C\C/C=C\C/C=C\CCCC(=O)NC[C@H](C)O`, which IC50 (Mus musculus [1]) is on record?
**A.** 47 nM

**Q.** What about the Ki (Cannabinoid receptor [8]) of the same molecule?
**A.** 26 nM

**Q.** What about the Ki (Cannabinoid receptor [9]) of the same molecule?
**A.** 158 nM

**Q.** With `CCCCC/C=C\C/C=C\C/C=C\C/C=C\CCCC(=O)NC[C@@H](C)O` as the molecule, how does the IC50 (Mus musculus [1]) read?
**A.** 100 nM

**Q.** What about the Ki (Cannabinoid receptor [8]) of the same molecule?
**A.** 119 nM

**Q.** What about the Ki (Cannabinoid receptor [9]) of the same molecule?
**A.** > 2950 nM

**Q.** With `CCCCC/C=C\C/C=C\C/C=C\C/C=C\CCCC(=O)NCCO` [ANANDAMIDE] as the molecule, how does the IC50 (Mus musculus [1]) read?
**A.** 52 nM

**Q.** And the Ring immobility (Mus musculus [10])?
**A.** 64.2%

**Q.** And the Hypokinesia (Mus musculus [11])?
**A.** 14.7 Counts

**Q.** And the Ring immobility (Mus musculus [12])?
**A.** 93.9%

**Q.** And the Body temperature (Mus musculus [13])?
**A.** -1.43 °C

**Q.** What about the Hypokinesia (Mus musculus [14]) of the same molecule?
**A.** 10.2 Counts

**Q.** And the Body temperature (Mus musculus [15])?
**A.** -3.18 °C
